# Experiments:
# Bacillus subtilis = assay: Antibacterial activity against Bacillus subtilis BD54 after 16 to 24 hrs by twofold serial dilution method; assay type: functional
# Staphylococcus aureus [1] = assay: Antibacterial activity against Staphylococcus aureus ATCC 13709 (Smith) after 16 to 24 hrs by twofold serial dilution method; assay type: functional
# Staphylococcus aureus [2] = assay: Antibacterial activity against Staphylococcus aureus Smith infected Swiss-webster mouse assessed as mouse survival at 10 mg/kg, ip administered 15 mins post-infection for 24 hrs relative to control; assay type: functional; conditions: route intraperitoneal
# Outline: (§1)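 Male pathogen-free Swiss–Webster mice, 20–24 g, with free access to food and water. S. aureus Smith grown to log phase at 37 °C in LB, with CFU estimated from OD600. Cells washed in cold broth and injected IP in 0.5 mL broth. Groups of 5 or 10 mice dosed IP 15 min post-infection with vehicle (10% DMSO/peanut oil) or compound in vehicle. Daptomycin 30 mg/Kg in saline served as control.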
# Enterococcus faecalis [3] = assay: Antibacterial activity against vancomycin-resistant Enterococcus faecalis after 16 to 24 hrs by twofold serial dilution method
# Enterococcus faecium = assay: Antibacterial activity against Enterococcus faecium ATCC 19434 after 16 to 24 hrs by twofold serial dilution method; assay type: functional
# Escherichia coli = assay: Antibacterial activity against Escherichia coli J-53 after 16 to 24 hrs by twofold serial dilution method; assay type: functional
# Staphylococcus aureus [4] = assay: Antibacterial activity against Staphylococcus aureus ATCC 25923 after 16 to 24 hrs by twofold serial dilution method; assay type: functional
# Staphylococcus aureus [5] = assay: Antibacterial activity against Staphylococcus aureus Smith infected Swiss-webster mouse assessed as mouse survival at 30 mg/kg, ip administered 15 mins post-infection for 24 hrs relative to control; assay type: functional; conditions: route intraperitoneal; outline: as §1
# Enterococcus faecalis [6] = assay: Antibacterial activity against Enterococcus faecalis ATCC 29212 after 16 to 24 hrs by twofold serial dilution method; assay type: functional
# Staphylococcus aureus [7] = assay: Antibacterial activity against methicillin-resistant Staphylococcus aureus ATCC 1094 after 16 to 24 hrs by twofold serial dilution method; assay type: functional
# Staphylococcus aureus [8] = assay: Antibacterial activity against Staphylococcus aureus Smith infected Swiss-webster mouse assessed as mouse survival at 60 mg/kg, ip administered 15 mins post-infection for 24 hrs relative to control; assay type: functional; conditions: route intraperitoneal; outline: as §1
compound,measurement,setting,value
CC(=O)OCCCCCn1cnc2nc(NCc3ccc(Cl)c(Cl)c3)nc(O)c21,MIC,Bacillus subtilis,1.25 µg/mL
same,MIC,Staphylococcus aureus [1],1.25 µg/mL
same,survival at 10 mg/kg,Staphylococcus aureus [2],30%
same,MIC,Enterococcus faecalis [3],5 µg/mL
same,MIC,Enterococcus faecium,1.25 µg/mL
same,MIC,Escherichia coli,> 80 µg/mL
same,MIC,Staphylococcus aureus [4],2.5 µg/mL
same,survival at 30 mg/kg,Staphylococcus aureus [5],50%
same,MIC,Enterococcus faecalis [6],1.25 µg/mL
same,MIC,Staphylococcus aureus [7],1.25 µg/mL
same,survival at 60 mg/kg,Staphylococcus aureus [8],80%

# — ChEMBL document CHEMBL1795271, “7-Alkyl-N(2)-substituted-3-deazaguanines. Synthesis, DNA polymerase III inhibition and antibacterial activity” (Bioorg Med Chem Lett, 2011)
